From article PMC12343878 (Communications Biology, 2025) come the findings set out here.

Data set [1] has as its target T1, AP2 (UniProt P18484+P62743+P63010+P84092). Kind of data set: Equilibrium tensiometry binding analysis.
Data set [2] deals with T1, AP2. Kind of data set: SNR low-resolution slab model of membrane-bound AP2 on Langmuir monolayers. The following applies: AP2 10 nM. Type of data set: binding. The gist of the method: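 Langmuir-trough monolayers held at 25 ± 1 mN/m were measured on the FIGARO reflectometer, then AP2 was injected beneath them to a final bulk concentration of 10 nM. Settings were two incidence angles (0.6°, 3.7°), 7% wavelength resolution and Qz 0.007–0.25 Å−1, with 100% D2O and 8.1% D2O contrasts. The bound protein was fitted as a slab of constant SLD. Fit errors were ±1σ, checked against triplicate measurements.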

For data set [3], the target named is T1, AP2. The data set is described as follows: High-resolution SNR rigid-body modeling of membrane-bound AP2. Type of data set: binding. A digest of the protocol:
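Measured on the FIGARO time-of-flight reflectometer at 0.6° and 3.7°, 7% dλ/λ, Qz 0.007–0.25 Å−1, in 100% and 8.1% D2O contrasts. Trough monolayers at 25 ± 1 mN/m were measured before and after AP2 injection into the subphase (final 10 nM). SLD profiles were calculated from energy-minimised open, open+ and closed AP2 models (PDB […], 6qh6, 2vgl) to fit orientation and position. Fractional coverage is given as mean ± SD, n = 256.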

Data set [4] concerns the target T1, AP2. The data set is described as follows: Fluid-phase tapping-mode AFM of transferred monolayers. The settings on record: CD4-presenting monolayers. A digest of the protocol: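 Monolayers were transferred from a Langmuir trough onto glass coverslips by Langmuir–Schaeffer and imaged by fluid-phase tapping-mode AFM. Scans were 5 μm at 256×256 pixels and 1 Hz. A droplet of HKM buffer containing recombinant AP2 was spread and imaged before evaporation. Thickness profiles (n = 10) were Gaussian-fitted to give mean ± SD.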

Data set [5] can be described thus: SNR of Langmuir lipid monolayers before AP2. The format is physicochemical. The settings on record: Π0 = 25 ± 0.5 mN/m.
Data set [6] is described as follows: Surface pressure - area isotherms of PM model membranes. Type of data set: physicochemical. The following applies: T = 21 ± 0.5 °C.
For data set [7], the target named is CD4 lipo-peptide (di-leucine peptide derived from the phosphorylated cytoplasmic tail of CD4, lipid-conjugated). The data set is described as follows: specular neutron reflectometry.
Data set [8] addresses TGN38 lipo-peptide (Yxxφ-containing peptide derived from the cytoplasmic tail of TGN38, lipid-conjugated). Kind of data set: specular neutron reflectometry.
Data set [9] addresses CD4 lipo-peptide (di-leucine peptide derived from the phosphorylated cytoplasmic tail of CD4, lipid-conjugated). The data set is described as follows: Langmuir trough surface-pressure tensiometry.
Data set [10] concerns the target TGN38 lipo-peptide (Yxxφ-containing peptide derived from the cytoplasmic tail of TGN38, lipid-conjugated). The data set is described as follows: Langmuir trough surface-pressure tensiometry.

Square brackets hold non-standard residues; d marks the D form. Peptide text beside a SMILES is read from it. * marks the point of attachment. X1 = CCCCCCCCCCCCCCCC(=O)OC[C@H](COP(=O)(O)OCCNC(=O)CCCc1ccc(N2C(=O)CC(*)C2=O)cc1)OC(=O)CCCCCCCCCCCCCCC; pS = N[C@@H](COP(=O)(O)O)C(=O)O

AP2 (recombinant adaptor protein complex 2, hetero-tetramer), sequence (P18484 whole entry): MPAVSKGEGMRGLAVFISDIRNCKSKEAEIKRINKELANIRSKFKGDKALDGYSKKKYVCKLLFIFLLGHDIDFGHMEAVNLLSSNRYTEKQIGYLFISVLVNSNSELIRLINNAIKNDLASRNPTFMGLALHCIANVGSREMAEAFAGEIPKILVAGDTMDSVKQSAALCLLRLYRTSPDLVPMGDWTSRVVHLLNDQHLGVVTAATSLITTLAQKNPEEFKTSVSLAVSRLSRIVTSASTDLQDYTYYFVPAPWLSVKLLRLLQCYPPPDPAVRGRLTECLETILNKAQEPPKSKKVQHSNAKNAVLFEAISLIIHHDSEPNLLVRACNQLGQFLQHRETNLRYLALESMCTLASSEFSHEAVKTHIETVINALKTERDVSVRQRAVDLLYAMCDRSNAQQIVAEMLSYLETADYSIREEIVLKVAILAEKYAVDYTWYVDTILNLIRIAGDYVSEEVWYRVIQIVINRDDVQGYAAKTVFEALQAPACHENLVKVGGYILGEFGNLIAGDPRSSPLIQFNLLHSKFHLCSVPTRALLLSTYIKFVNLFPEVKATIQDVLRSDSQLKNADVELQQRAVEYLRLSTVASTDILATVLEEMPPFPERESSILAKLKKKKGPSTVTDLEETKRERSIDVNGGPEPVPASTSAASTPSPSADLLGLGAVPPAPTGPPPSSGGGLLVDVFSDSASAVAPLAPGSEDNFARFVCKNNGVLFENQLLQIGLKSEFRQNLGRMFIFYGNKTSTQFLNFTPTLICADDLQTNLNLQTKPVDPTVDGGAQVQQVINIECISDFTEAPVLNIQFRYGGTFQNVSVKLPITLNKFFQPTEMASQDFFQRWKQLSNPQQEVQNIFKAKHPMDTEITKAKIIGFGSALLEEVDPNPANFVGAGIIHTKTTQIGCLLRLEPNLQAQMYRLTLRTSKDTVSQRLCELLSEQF
AP2 (recombinant adaptor protein complex 2, hetero-tetramer), sequence (P63010 whole entry): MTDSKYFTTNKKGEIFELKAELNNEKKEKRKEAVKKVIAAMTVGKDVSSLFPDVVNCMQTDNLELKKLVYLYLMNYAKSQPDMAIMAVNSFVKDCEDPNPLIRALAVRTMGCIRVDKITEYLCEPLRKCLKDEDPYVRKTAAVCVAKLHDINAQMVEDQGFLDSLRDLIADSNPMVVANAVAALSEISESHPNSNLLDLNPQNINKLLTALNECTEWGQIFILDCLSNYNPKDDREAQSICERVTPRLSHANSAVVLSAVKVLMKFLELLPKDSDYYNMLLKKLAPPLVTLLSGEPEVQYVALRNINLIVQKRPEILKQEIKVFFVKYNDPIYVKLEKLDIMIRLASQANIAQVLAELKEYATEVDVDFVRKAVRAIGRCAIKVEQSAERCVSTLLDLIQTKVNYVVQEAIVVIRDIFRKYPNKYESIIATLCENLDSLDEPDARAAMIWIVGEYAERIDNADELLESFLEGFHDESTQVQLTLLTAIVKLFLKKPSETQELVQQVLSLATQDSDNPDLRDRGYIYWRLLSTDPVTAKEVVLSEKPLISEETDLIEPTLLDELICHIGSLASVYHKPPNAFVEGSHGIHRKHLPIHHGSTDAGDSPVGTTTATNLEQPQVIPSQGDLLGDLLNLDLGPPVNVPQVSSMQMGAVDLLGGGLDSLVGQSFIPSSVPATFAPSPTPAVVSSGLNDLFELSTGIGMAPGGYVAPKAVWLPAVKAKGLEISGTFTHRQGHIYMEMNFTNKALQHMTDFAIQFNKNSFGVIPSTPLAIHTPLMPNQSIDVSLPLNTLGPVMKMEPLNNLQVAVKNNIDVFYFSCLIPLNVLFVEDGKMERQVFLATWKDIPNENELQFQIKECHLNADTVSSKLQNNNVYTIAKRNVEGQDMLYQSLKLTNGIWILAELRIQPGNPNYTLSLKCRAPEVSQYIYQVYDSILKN
AP2 (recombinant adaptor protein complex 2, hetero-tetramer), sequence (P84092 whole entry): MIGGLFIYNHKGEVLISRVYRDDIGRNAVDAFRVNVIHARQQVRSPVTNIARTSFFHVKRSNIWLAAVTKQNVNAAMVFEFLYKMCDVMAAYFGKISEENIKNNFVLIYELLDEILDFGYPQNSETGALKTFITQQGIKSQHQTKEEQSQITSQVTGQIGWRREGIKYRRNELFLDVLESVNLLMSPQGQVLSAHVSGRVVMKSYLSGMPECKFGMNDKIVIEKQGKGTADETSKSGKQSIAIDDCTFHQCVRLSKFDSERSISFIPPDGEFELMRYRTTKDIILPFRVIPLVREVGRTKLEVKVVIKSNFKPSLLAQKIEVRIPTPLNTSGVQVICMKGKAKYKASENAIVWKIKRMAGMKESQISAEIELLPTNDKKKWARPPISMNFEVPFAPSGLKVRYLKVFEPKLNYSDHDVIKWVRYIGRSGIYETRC
AP2 (recombinant adaptor protein complex 2, hetero-tetramer), sequence (P62743 whole entry): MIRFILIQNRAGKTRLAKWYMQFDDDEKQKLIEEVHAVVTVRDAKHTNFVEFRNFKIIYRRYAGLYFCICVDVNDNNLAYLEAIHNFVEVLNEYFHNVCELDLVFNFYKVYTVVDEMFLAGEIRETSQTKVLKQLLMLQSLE
T1 sequence (P63010 1-591): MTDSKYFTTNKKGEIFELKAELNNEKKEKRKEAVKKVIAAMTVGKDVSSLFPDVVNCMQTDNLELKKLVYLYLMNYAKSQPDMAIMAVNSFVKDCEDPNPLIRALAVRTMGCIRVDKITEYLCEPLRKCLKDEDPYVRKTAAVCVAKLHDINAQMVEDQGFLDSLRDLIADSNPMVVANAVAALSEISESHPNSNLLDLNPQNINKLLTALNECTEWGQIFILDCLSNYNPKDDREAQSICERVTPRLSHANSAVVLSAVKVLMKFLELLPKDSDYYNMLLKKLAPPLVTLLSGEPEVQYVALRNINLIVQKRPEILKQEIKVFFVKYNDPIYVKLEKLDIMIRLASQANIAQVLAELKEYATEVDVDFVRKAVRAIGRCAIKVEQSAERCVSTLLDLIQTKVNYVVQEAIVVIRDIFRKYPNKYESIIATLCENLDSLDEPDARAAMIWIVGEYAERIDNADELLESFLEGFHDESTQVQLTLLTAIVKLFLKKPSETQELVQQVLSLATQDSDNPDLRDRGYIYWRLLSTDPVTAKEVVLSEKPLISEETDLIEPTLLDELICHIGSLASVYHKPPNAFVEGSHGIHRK
T1 sequence (P84092 whole entry): as the sequence (P84092 whole entry) above
T1 sequence (P18484 1-621): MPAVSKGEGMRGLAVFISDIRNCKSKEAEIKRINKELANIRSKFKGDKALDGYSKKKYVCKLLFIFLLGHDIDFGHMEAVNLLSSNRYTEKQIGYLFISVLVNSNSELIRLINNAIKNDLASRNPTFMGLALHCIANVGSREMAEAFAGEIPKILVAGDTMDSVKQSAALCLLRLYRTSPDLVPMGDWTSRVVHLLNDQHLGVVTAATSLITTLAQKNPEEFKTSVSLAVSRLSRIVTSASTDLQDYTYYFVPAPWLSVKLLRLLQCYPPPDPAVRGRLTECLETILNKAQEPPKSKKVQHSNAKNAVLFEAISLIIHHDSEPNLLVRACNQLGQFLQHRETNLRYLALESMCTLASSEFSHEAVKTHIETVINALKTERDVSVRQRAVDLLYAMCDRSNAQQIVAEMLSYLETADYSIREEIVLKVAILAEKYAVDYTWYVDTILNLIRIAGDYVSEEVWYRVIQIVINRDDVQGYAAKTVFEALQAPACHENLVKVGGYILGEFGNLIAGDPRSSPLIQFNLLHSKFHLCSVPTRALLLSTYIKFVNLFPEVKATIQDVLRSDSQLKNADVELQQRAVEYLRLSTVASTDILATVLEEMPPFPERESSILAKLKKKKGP
T1 sequence (P62743 whole entry): as the sequence (P62743 whole entry) above

For `CCCCCCCCCCCCCCCC(=O)OC[C@H](COP(=O)(O)OCCNC(=O)CCCc1ccc(N2C(=O)CC(SC[C@H](N)C(=O)N[C@@H](Cc3c[nH]cn3)C(=O)N[C@@H](CCCNC(=N)N)C(=O)N[C@@H](CCCNC(=N)N)C(=O)N[C@@H](CCCNC(=N)N)C(=O)N[C@@H](CCC(N)=O)C(=O)N[C@@H](C)C(=O)N[C@@H](CCC(=O)O)C(=O)N[C@@H](CCCNC(=N)N)C(=O)N[C@@H](CCSC)C(=O)N[C@@H](COP(=O)(O)O)C(=O)N[C@@H](CCC(N)=O)C(=O)N[C@H](C(=O)N[C@@H](CCCCN)C(=O)N[C@@H](CCCNC(=N)N)C(=O)N[C@@H](CC(C)C)C(=O)N[C@@H](CC(C)C)C(=O)N[C@@H](CO)C(=O)N[C@@H](CCC(=O)O)C(=O)N[C@@H](CCCCN)C(=O)O)[C@@H](C)CC)C2=O)cc1)OC(=O)CCCCCCCCCCCCCCC` (stereo partly drawn) [CD4] (H-C(X1)HRRRQAERM[pS]QIKRLLSEK-OH; N-terminus and C-terminus assumed), the “change in lateral pressure ΔΠ∞ on addition of cargo” value on AP2 [1] (AP2, Π0 = 25 mN/m, vs PtdIns(4,5)P2-only) was “further increases in lateral pressure”. Further, on AP2 [1] (cargo-presenting monolayer vs PtdIns(4,5)P2-only), the “AP2 concentration above which biphasic binding behavior is observed” value is reported as over 10 nM. At AP2 [2], the “total thickness of membrane-bound AP2” value was 84 ± 6 Å. For the same compound, the “surface coverage of AP2” value on AP2 [3] (open AP2 conformation) is given as 24%. Besides, the “distance of AP2 center-of-mass to membrane head group” value at AP2 [3] (open AP2 conformation (2xa7)) is 10 ± 4 Å. For the same compound, the “increment of bright spots' thickness after AP2” value on AP2 [4] is given as “A similar increment was also found”. The “location of cargo peptides in monolayer” value in data set [5] is recorded as “confined to the headgroups layer”. The “effect on liquid expanded (LE) phase” value in data set [6] is “did not alter the existence of the LE phase”.
The term Kd denotes a measure of binding affinity in units of concentration. A higher Kd goes with a looser complex. Regarding “AP2 (recombinant adaptor protein complex 2, hetero-tetramer) (from UniProt P18484 1-938; P63010 1-937; P84092 1-435; P62743 1-142)”, in data set [7], the surface coverage of AP2 on the monolayer (with PtdIns(4,5)P2) was determined as 24%. This compound also gave a surface coverage of AP2 on the monolayer (with PtdIns(4,5)P2) in data set [8] of 51%. In data set [9], the Kd amounted to 0.075 µM; the apparent koff (combined cargo and PtdIns(4,5)P2 binding, monolayer) is 0.00012 s⁻¹; the overall Kd (monolayer with cargo and PtdIns(4,5)P2, 35 mN/m) was 0.093 µM; the residence time (1/koff) on the monolayer with PtdIns(4,5)P2 was found to be 8330 s. In data set [10], this compound displayed a Kd from kinetics (monolayer with cargo and PtdIns(4,5)P2) of 0.012 µM; an overall Kd (monolayer with cargo and PtdIns(4,5)P2) of 0.015 µM; an overall Kd (monolayer with cargo and PtdIns(4,5)P2, 35 mN/m) of 0.064 µM; a residence time (1/koff) on the monolayer with PtdIns(4,5)P2 of 5560 s.
